Experimental data: ChEMBL document CHEMBL2380219, “Physalin A induces apoptotic cell death and protective autophagy in HT1080 human fibrosarcoma cells” (J Nat Prod, 2013)
The source made the active and inactive calls. The rule behind the calls is not given here.

How the values were obtained:
HT-1080 [1] = assay: Induction of apoptosis in human HT1080 cells assessed as increase in apoptotic ratio at 10 uM pretreated with rapamycin for 1 hr prior to compound addition measured after 24 hrs by propidium iodide staining-based FACS flow cytometric analysis; type: functional, cell-based
HT-1080 [2] = assay: Induction of apoptosis in human HT1080 cells assessed as increase in apoptotic ratio at 10 uM pretreated with 3MA for 1 hr prior to compound addition measured after 24 hrs by propidium iodide staining-based FACS flow cytometric analysis; type: functional, cell-based
PBMC = assay: Cytotoxicity against human PBMC at 10 to 20 uM after 24 to 48 hrs by MTT assay; type: cell-based
How it was run: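 PBMC from fresh blood of three healthy male donors. Blood diluted 1:3 in PBS, layered on Ficoll-Hypaque (1.077 g/mL), spun 900g 30 min. Band washed 400g 10 min, cells resuspended in complete RPMI-1640 in 96-well plates. Treated with 0, 10, 20, 40 or 80 μM for 24 and 48 h, then MTT. Means ± SD of three independent experiments.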

HT-1080 [3] = assay: Induction of autophagy in human HT1080 cells assessed as conversion from LC31to LC32 at 10 uM pretreated with 3MA for 1 hr prior to compound addition measured after 24 hrs by Western blotting analysis; type: functional, cell-based
How it was run: (§1)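 HT1080 cells pretreated 1 h with 1 mM 3MA or 1 nM rapamycin, then 10 μM added for 24 h. Adherent and floating cells lysed in Hepes pH 7.4/Triton buffer. Equal protein on 12% SDS-PAGE and nitrocellulose, probed for beclin 1 and LC3, ECL detection. Normalized to β-actin, n = 3.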

HT-1080 [4] = assay: Induction of apoptosis in human HT1080 cells assessed as upregulation of FAS protein expression at 10 uM pretreated with 3MA for 1 hr prior to compound addition measured after 24 hrs by Western blotting analysis; type: functional, cell-based
How it was run: (§2)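 HT1080 cells pretreated 1 h with 1 mM 3MA or 1 nM rapamycin, then co-incubated with 10 μM for 24 h. Adherent and floating cells lysed in Hepes pH 7.4/Triton buffer. 12% SDS-PAGE, nitrocellulose, antibodies against Fas, FADD, caspase-8, caspase-3, PARP and ICAD, ECL detection. Densities normalized to β-actin; n = 3.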

HT-1080 [5] = assay: Induction of apoptosis in human HT1080 cells assessed as increase in procaspase-3 cleavage at 10 uM pretreated with rapamycin for 1 hr prior to compound addition measured after 24 hrs by Western blotting analysis; type: functional, cell-based; how it was run: as §2
HT-1080 [6] = assay: Induction of apoptosis in human HT1080 cells expressing beclin 1 siRNA assessed as reversal of beclin 1 upregulation at 10 uM after 24 hrs by Western blotting analysis relative to control; type: functional, cell-based
How it was run: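 Beclin 1 or nonspecific siRNA transfected into HT1080 cells (5 × 10^5 seeded a day earlier; transfection mixture for 7 h at 37 °C, then normal medium, 24 h before harvest). Cells then got 10 μM for 24 h. Adherent plus floating cells lysed in Hepes pH 7.4/Triton buffer at 4 °C for 60 min. Equal protein on 12% SDS-PAGE, nitrocellulose, ECL. Bands normalized to β-actin, n = 3.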

HT-1080 [7] = assay: Induction of apoptosis in human HT1080 cells assessed as change in cytochrome C expression at 10 uM after 6 to 24 hrs by Western blotting analysis; type: functional, cell-based
How it was run: (§3)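 HT1080 cells treated with 10 μM for 6, 12, 18 and 24 h. Adherent and floating cells lysed 60 min at 4 °C in Hepes pH 7.4/1% Triton X-100 buffer with phosphatase and protease inhibitors. Equal protein run on 12% SDS-PAGE, transferred to nitrocellulose, probed with specific antibodies, HRP/ECL detection. Band density normalized to β-actin; n = 3.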

HT-1080 [8] = assay: Cytotoxicity against human HT1080 cells assessed as growth inhibition at 1 to 100 uM by MTT assay; type: functional, cell-based; conditions: TDE = time-dependent effect
HT-1080 [9] = assay: Induction of autophagy in human HT1080 cells assessed as increase in autophagolysosomes at 10 uM after 24 hrs by MDC staining-based fluorescence microscopic analysis (reference value: 2.65 +/- 0.12%); type: functional
How it was run: (§4)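 HT1080 cells at 2 × 10^4 per well, cultured 24 h, then given 10 μM for 24 h. Stained with 0.05 mM MDC at 37 °C for 1 h. Autophagolysosomes viewed by fluorescence microscopy at 200×.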

HT-1080 [10] = assay: Induction of autophagy in human HT1080 cells assessed as increase in autophagy ratio at 10 uM pretreated with 3MA for 1 hr prior to compound addition measured after 24 hrs by MDC staining-based FACS flow cytometric analysis; type: functional, cell-based
How it was run: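 HT1080 cells seeded at 3 × 10^5 per flask and grown 24 h. Pretreated 1 h with 1 mM 3MA or 1 nM rapamycin, then 10 μM for 24 h. Collected cells stained with 0.05 mM MDC at 37 °C for 1 h. MDC-positive ratio measured by flow cytometry, n = 3, mean ± SD.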

HT-1080 [11] = assay: Induction of apoptosis in human HT1080 cells assessed as increase in FAS protein expression at 10 uM after 6 to 24 hrs by Western blotting analysis; type: functional, cell-based; how it was run: as §3
HT-1080 [12] = assay: Induction of autophagy in human HT1080 cells assessed as increase in autophagolysosomes at 10 uM by MDC staining-based fluorescence microscopic analysis; type: functional, cell-based; how it was run: as §4
HT-1080 [13] = assay: Induction of apoptosis in human HT1080 cells assessed as downregulation of ICAD at 10 uM after 6 to 24 hrs by Western blotting analysis; type: functional, cell-based; how it was run: as §3
HT-1080 [14] = assay: Induction of autophagy in human HT1080 cells assessed as upregulation of beclin 1 at 10 uM pretreated with rapamycin for 1 hr prior to compound addition measured after 24 hrs by Western blotting analysis; type: functional, cell-based; how it was run: as §1
HT-1080 [15] = assay: Cytotoxicity against human HT1080 cells assessed as growth inhibition at 10 uM pretreated with z-LEHD-FMK for 1 hr prior to compound addition measured after 24 hrs by MTT assay; type: functional, cell-based
How it was run: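 HT1080 seeded 0.8 × 10^4 cells/well. MTT 2 h at 37 °C, formazan in DMSO, A492 read. Inhibition % calculated against untreated and blank wells.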

HT-1080 [16] = assay: Induction of apoptosis in human HT1080 cells assessed as PARP cleavage at 10 uM after 6 to 24 hrs by Western blotting analysis; type: functional, cell-based; how it was run: as §3
HT-1080 [17] = assay: Induction of apoptosis in human HT1080 cells assessed as increase in PARP cleavage at 10 uM pretreated with rapamycin for 1 hr prior to compound addition measured after 24 hrs by Western blotting analysis; type: functional, cell-based; how it was run: as §2
HT-1080 [18] = assay: Induction of apoptosis in human HT1080 cells expressing beclin 1 siRNA assessed as increase in apoptotic ratio at 10 uM after 24 hrs by propidium iodide staining-based FACS flow cytometric analysis relative to control; type: functional, cell-based
How it was run: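 HT1080 cells transfected with beclin 1 or nonspecific siRNA (7 h at 37 °C, then 24 h in growth medium), then exposed to 10 μM for 24 h. Cells fixed in 70% ethanol at 4 °C for 18 h, washed, stained with PI 50 μg/mL plus RNase A 1 mg/mL. Apoptotic (sub-G1) fraction read by flow cytometry.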

HT-1080 [19] = assay: Induction of autophagy in human HT1080 cells assessed as upregulation of beclin 1 at 10 uM pretreated with 3MA for 1 hr prior to compound addition measured after 24 hrs by Western blotting analysis; type: functional, cell-based; how it was run: as §1
HT-1080 [20] = assay: Induction of apoptosis in human HT1080 cells assessed as change in procaspase-9 expression level at 10 uM after 6 to 24 hrs by Western blotting analysis; type: functional, cell-based; how it was run: as §3

For `C=C1C(=O)O[C@@H]2C[C@@]1(C)[C@@H]1C(=O)[C@]3(O)O[C@]14[C@@]2(C)OC(=O)[C@@]4(O)CC[C@H]1[C@H]3[C@H](O)C=C2CC=CC(=O)[C@@]21C` [PHYSALIN A], the Activity (HT-1080 [1]) was “inactive”, the Activity (HT-1080 [2]) was “Active” and the Activity (PBMC) was “Non-toxic”. For the same molecule, the Activity (HT-1080 [3]) was “inactive”, the Activity (HT-1080 [4]) was “Active” and the Activity (HT-1080 [5]) was “inactive”. For the same molecule, the Activity (HT-1080 [6]) was “Active”, the Activity (HT-1080 [7]) was “inactive” and the “growth inhibition (GI)” value (HT-1080 [8]) was “tde”. For the same molecule, the Activity (HT-1080 [9]) was 26.7%, the Activity (HT-1080 [10]) was “inactive” and the Activity (HT-1080 [11]) was “Active”. The Activity (HT-1080 [12]) was “Active”, the Activity (HT-1080 [13]) was “Active” and the Activity (HT-1080 [14]) was “Active”. For the same molecule, the “growth inhibition (GI)” value (HT-1080 [15]) was “inactive”, the Activity (HT-1080 [16]) was “Active” and the Activity (HT-1080 [17]) was “inactive”. For the same molecule, the Activity (HT-1080 [18]) was “Active”, the Activity (HT-1080 [19]) was “inactive” and the Activity (HT-1080 [20]) was “inactive”.
